The source made the active and inactive calls. No cut-off for these calls is given here.
Columns and labels:
[1] = tested on: Mythimna separata; test: In vivo insecticidal activity against pre-third-instar larval stage of Mythimna separata (Oriental armyworm) in corn leaves assessed as inhibition of larval pupation at 1 mg/ml treated for 3 secs before larval infestation on corn leaves by leaf-dipping method; assay type: functional, organism-based
How it was run: (§1)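 Leaf-dipping bioassay on pre-third-instar Mythimna separata larvae, with compounds applied at 1 mg/mL. Toosendanin, a commercial insecticide from Melia azedarach, served as the positive control.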

[2] = tested on: Mythimna separata; test: In vivo insecticidal activity against pre-third-instar larval stage of Mythimna separata (Oriental armyworm) in corn leaves assessed as corrected mortality rate at 1 mg/ml treated for 3 secs before larval infestation on corn leaves measured after 30 days by leaf-dipping method; assay type: functional; conditions: 720 h; how it was run: as §1
[3] = tested on: Mythimna separata; test: In vivo insecticidal activity against pre-third-instar larval stage of Mythimna separata (Oriental armyworm) in corn leaves assessed as corrected mortality rate at 1 mg/ml treated for 3 secs before larval infestation on corn leaves measured after 10 days by leaf-dipping method; assay type: functional; conditions: 240 h; how it was run: as §1
[4] = tested on: Mythimna separata; test: In vivo insecticidal activity against pre-third-instar larval stage of Mythimna separata (Oriental armyworm) in corn leaves assessed as induction of larval immobility at 1 mg/ml treated for 3 secs before larval infestation on corn leaves measured after 48 hr by leaf-dipping method; assay type: functional, organism-based; how it was run: as §1
[5] = tested on: Mythimna separata; test: In vivo insecticidal activity against pre-third-instar larval stage of Mythimna separata (Oriental armyworm) in corn leaves assessed as induction of loss of body liquid at 1 mg/ml treated for 3 secs before larval infestation on corn leaves measured after 48 hr by leaf-dipping method; assay type: functional, organism-based; how it was run: as §1
[6] = tested on: Mythimna separata; test: In vivo insecticidal activity against pre-third-instar larval stage of Mythimna separata (Oriental armyworm) in corn leaves assessed as inhibition of adult emergence at 1 mg/ml treated for 3 secs before larval infestation on corn leaves by leaf-dipping method; assay type: functional, organism-based; how it was run: as §1
[7] = tested on: Mythimna separata; test: In vivo insecticidal activity against pre-third-instar larval stage of Mythimna separata (Oriental armyworm) in corn leaves assessed as reduction in larval movement at 1 mg/ml treated for 3 secs before larval infestation on corn leaves measured after 24 hr by leaf-dipping method; assay type: functional, organism-based; how it was run: as §1
[8] = tested on: Mythimna separata; test: In vivo insecticidal activity against pre-third-instar larval stage of Mythimna separata (Oriental armyworm) in corn leaves assessed as corrected mortality rate at 1 mg/ml treated for 3 secs before larval infestation on corn leaves measured after 20 days by leaf-dipping method; assay type: functional; conditions: 480 h; how it was run: as §1
[9] = tested on: Mythimna separata; test: In vivo insecticidal activity against pre-third-instar larval stage of Mythimna separata (Oriental armyworm) in corn leaves assessed as induction of molting to abnormal pupae at 1 mg/ml treated for 3 secs before larval infestation on corn leaves measured after 48 hr by leaf-dipping method; assay type: functional, organism-based; how it was run: as §1

| Compound | Activity [1] | mortality at 1000 µg/mL [2] [%] | mortality at 1000 µg/mL [3] [%] | Activity [4] | Activity [5] | Activity [6] | Activity [7] | mortality at 1000 µg/mL [8] [%] | Activity [9] |
| --- | --- | --- | --- | --- | --- | --- | --- | --- | --- |
| CCc1ccc(S(=O)(=O)Oc2c(OC)cc([C@@H]3c4cc5c(cc4C[C@H]4COC(=O)[C@@H]43)OCO5)cc2OC)cc1 | Active | 35.7 | 13.3 | Active | Active | Active | Active | 27.6 | Active |
| CC(=O)O[C@@H]1C[C@H](O)[C@@]23CO[C@@H](O)[C@]1(C)[C@@H]2C[C@@H](O)[C@]1(C)[C@@H]3C(=O)[C@H](OC(C)=O)[C@@]2(C)[C@H](c3ccoc3)C[C@H]3O[C@]321 [TOOSENDANIN] |  | 46.4 | 30 |  |  |  |  | 34.5 |  |
| COc1cc([C@@H]2c3cc4c(cc3C[C@H]3COC(=O)[C@@H]32)OCO4)cc(OC)c1OS(=O)(=O)c1ccc(Cl)c([N+](=O)[O-])c1 | Active | 42.9 | 3.3 | Active | Active | Active | Active | 20.7 | Active |
| COc1cc([C@@H]2c3cc4c(cc3C[C@H]3COC(=O)[C@@H]32)OCO4)cc(OC)c1O [4'-DEMETHYLDEOXYPODOPHYLLOTOXIN] | Active | 21.4 | 10 | Active | Active | Active | Active | 13.8 | Active |
| COc1cc([C@@H]2c3cc4c(cc3C[C@H]3COC(=O)[C@@H]32)OCO4)cc(OC)c1OS(=O)(=O)c1ccc(Br)cc1 | Active | 50 | 20 | Active | Active | Active | Active | 31 | Active |
| COc1cc([C@@H]2c3cc4c(cc3C[C@H]3COC(=O)[C@@H]32)OCO4)cc(OC)c1OS(=O)(=O)c1ccccc1 | Active | 35.7 | 16.7 | Active | Active | Active | Active | 13.8 | Active |
| COc1cc([C@@H]2c3cc4c(cc3C[C@H]3COC(=O)[C@@H]32)OCO4)cc(OC)c1OS(=O)(=O)c1cccc([N+](=O)[O-])c1 | Active | 60.7 | 26.7 | Active | Active | Active | Active | 27.6 | Active |
| COc1cc([C@@H]2c3cc4c(cc3C[C@H]3COC(=O)[C@@H]32)OCO4)cc(OC)c1OS(=O)(=O)c1ccc(C)cc1 | Active | 21.4 | 3.3 | Active | Active | Active | Active | 10.3 | Active |
| COc1cc([C@@H]2c3cc4c(cc3C[C@H]3COC(=O)[C@@H]32)OCO4)cc(OC)c1OS(=O)(=O)c1ccc(Cl)cc1 | Active | 25 | 10 | Active | Active | Active | Active | 10.3 | Active |
| COc1cc([C@@H]2c3cc4c(cc3C[C@H]3COC(=O)[C@@H]32)OCO4)cc(OC)c1OC [DESOXYPODOPHYLLOTOXIN] | Active | 39.3 | 16.7 | Active | Active | Active | Active | 20.7 | Active |
| COc1ccc(S(=O)(=O)Oc2c(OC)cc([C@@H]3c4cc5c(cc4C[C@H]4COC(=O)[C@@H]43)OCO5)cc2OC)cc1 | Active | 46.4 | 33.3 | Active | Active | Active | Active | 37.9 | Active |

— ChEMBL document CHEMBL3045347, “Natural products-based insecticidal agents 5. Design, semisynthesis and insecticidal activity of novel 4'-substituted benzenesulfonate derivatives of 4-deoxypodophyllotoxin against Mythimna separata Walker in vivo” (2010)
